{"source": "ChEMBL document CHEMBL4152184", "about": "“NB 06: From a simple lysosomotropic aSMase inhibitor to tools for elucidating the role of lysosomes in signaling apoptosis and LPS-induced inflammation” (Eur J Med Chem, 2018)", "key": {"MONO-MAC-6 [1]": {"system": "MONO-MAC-6", "assay": "Upregulation of IL23A mRNA expression level in human MONO-MAC-6 cells at 5 uM incubated for 30 mins measured after 4 hrs by qRT-PCR method relative to control", "format": "functional"}, "[2]": {"target": "T1, Acid ceramidase (Homo sapiens) (UniProt Q13510)", "T1 sequence (whole entry)": "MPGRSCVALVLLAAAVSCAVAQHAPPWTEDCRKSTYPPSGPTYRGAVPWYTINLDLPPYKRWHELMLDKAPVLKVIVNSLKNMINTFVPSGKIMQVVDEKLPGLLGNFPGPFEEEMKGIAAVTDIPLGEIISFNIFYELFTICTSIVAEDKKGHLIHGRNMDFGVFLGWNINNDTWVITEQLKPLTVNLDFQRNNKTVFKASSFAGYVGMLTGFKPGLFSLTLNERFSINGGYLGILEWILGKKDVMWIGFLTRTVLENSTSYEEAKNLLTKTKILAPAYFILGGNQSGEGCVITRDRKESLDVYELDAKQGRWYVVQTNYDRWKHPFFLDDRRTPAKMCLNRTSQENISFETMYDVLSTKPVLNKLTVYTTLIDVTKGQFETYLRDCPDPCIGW", "assay": "Inhibition of exogenous C6-ceramid-stimulated acid ceramidase in human PBMC assessed as ratio of C24:1-ceramide/lipid phosphate level at 10 uM preincubated for 30 mins followed by C6-ceramid stimulation measured after 4 hrs by HPLC method (reference value: 2.65)", "format": "cell-based", "procedure,_shortened": "(§1)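 Human macrophages from primary culture were preincubated 30 min with 10 µM compound. They were then stimulated 4 h with mmLDL (54 µg/mL), TNFalpha (3 ng/mL) or exogenous C6-ceramide (10 µM), or left unstimulated. Individual ceramide species (C16 and C24:1) were quantified in the cell lipid extracts.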"}, "MONO-MAC-6 [3]": {"system": "MONO-MAC-6", "assay": "Upregulation of CXCL10 mRNA expression level in LPS-stimulated human MONO-MAC-6 cells at 5 uM preincubated for 30 mins followed by LPS stimulation measured after 2 hrs by oligonucleotide array hybridization assay (reference value: 1.73)", "format": "functional"}, "MONO-MAC-6 [4]": {"system": "MONO-MAC-6", "assay": "Downregulation of TNFalpha mRNA expression level in human MONO-MAC-6 cells at 5 uM incubated for 30 mins measured after 6 hrs by qRT-PCR method relative to control", "format": "functional"}, "MONO-MAC-6 [5]": {"system": "MONO-MAC-6", "assay": "Upregulation of CCL4 mRNA expression level in human MONO-MAC-6 cells at 5 uM incubated for 30 mins measured after 1 hr by oligonucleotide array hybridization assay relative to control", "format": "functional"}, "MONO-MAC-6 [6]": {"system": "MONO-MAC-6", "assay": "Upregulation of ICAM1 mRNA expression level in LPS-stimulated human MONO-MAC-6 cells at 5 uM preincubated for 30 mins followed by LPS stimulation measured after 6 hrs by oligonucleotide array hybridization assay (reference value: 2.90)", "format": "functional"}, "MONO-MAC-6 [7]": {"system": "MONO-MAC-6", "assay": "Downregulation of CXCL10 mRNA expression level in human MONO-MAC-6 cells at 5 uM incubated for 30 mins measured after 4 hrs by oligonucleotide array hybridization assay relative to control", "format": "functional", "procedure,_shortened": "(§2)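 Total RNA was isolated, transcribed and labeled with DY-647 dye, then co-hybridized with DY-548-labeled cDNA from untreated cells on an inflammation oligonucleotide chip (780 gene probes). Differential expression >1.5 was taken as significant.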"}, "MONO-MAC-6 [8]": {"system": "MONO-MAC-6", "assay": "Upregulation of IL23A mRNA expression level in LPS-stimulated human MONO-MAC-6 cells at 5 uM preincubated for 30 mins followed by LPS stimulation measured after 4 hrs by qRT-PCR method (reference value: 10.78)", "format": "functional"}, "MONO-MAC-6 [9]": {"system": "MONO-MAC-6", "assay": "Downregulation of CXCL2 mRNA expression level in human MONO-MAC-6 cells at 5 uM incubated for 30 mins measured after 2 hrs by qRT-PCR method relative to control", "format": "functional"}, "MONO-MAC-6 [10]": {"system": "MONO-MAC-6", "assay": "Upregulation of CXCL10 mRNA expression level in LPS-stimulated human MONO-MAC-6 cells at 5 uM preincubated for 30 mins followed by LPS stimulation measured after 6 hrs by oligonucleotide array hybridization assay (reference value: 1.57)", "format": "functional"}, "[11]": {"target": "T1, Acid ceramidase (Homo sapiens)", "assay": "Inhibition of C2-dihydroceramide-stimulated acid ceramidase in human PBMC assessed as reduction in C16-ceramide level at 10 uM preincubated for 30 mins followed by C2-dihydroceramide stimulation measured after 4 hrs by HPLC method", "format": "cell-based"}, "[12]": {"target": "T1, Acid ceramidase (Homo sapiens)", "assay": "Inhibition of TNFalpha-stimulated acid ceramidase in human PBMC assessed as ratio of C24:1-ceramide/lipid phosphate level at 10 uM preincubated for 30 mins followed by TNFalpha stimulation measured after 4 hrs by HPLC method (reference value: 3.05)", "format": "cell-based", "procedure,_shortened": "as §1"}, "MONO-MAC-6 [13]": {"system": "MONO-MAC-6", "assay": "Upregulation of FCGR2B mRNA expression level in LPS-stimulated human MONO-MAC-6 cells preincubated for 30 mins followed by LPS stimulation measured after 4 hrs by qRT-PCR analysis relative to control", "format": "functional"}, "MONO-MAC-6 [14]": {"system": "MONO-MAC-6", "assay": "Downregulation of IL-6 mRNA expression level in human MONO-MAC-6 cells at 5 uM incubated for 30 mins measured after 2 hrs by qRT-PCR method relative to control", "format": "functional"}, "MONO-MAC-6 [15]": {"system": "MONO-MAC-6", "assay": "Upregulation of CXCL10 mRNA expression level in human MONO-MAC-6 cells at 5 uM incubated for 30 mins measured after 1 hr by oligonucleotide array hybridization assay relative to control", "format": "functional"}, "MONO-MAC-6 [16]": {"system": "MONO-MAC-6", "assay": "Upregulation of CXCL2 mRNA expression level in LPS-stimulated human MONO-MAC-6 cells at 5 uM preincubated for 30 mins followed by LPS stimulation measured after 1 hr by oligonucleotide array hybridization assay (reference value: 1.42)", "format": "functional"}, "MONO-MAC-6 [17]": {"system": "MONO-MAC-6", "assay": "Upregulation of PTGS2 mRNA expression level in human MONO-MAC-6 cells at 5 uM incubated for 30 mins measured after 4 hrs by oligonucleotide array hybridization assay relative to control", "format": "functional"}, "MONO-MAC-6 [18]": {"system": "MONO-MAC-6", "assay": "Upregulation of ICAM1 mRNA expression level in human MONO-MAC-6 cells at 5 uM incubated for 30 mins measured after 1 hr by oligonucleotide array hybridization assay relative to control", "format": "functional"}, "MONO-MAC-6 [19]": {"system": "MONO-MAC-6", "assay": "Upregulation of ICAM1 mRNA expression level in LPS-stimulated human MONO-MAC-6 cells at 5 uM preincubated for 30 mins followed by LPS stimulation measured after 4 hrs by oligonucleotide array hybridization assay (reference value: 2.88)", "format": "functional"}, "MONO-MAC-6 [20]": {"system": "MONO-MAC-6", "assay": "Downregulation of PTX3 mRNA expression level in LPS-stimulated human MONO-MAC-6 cells at 5 uM preincubated for 30 mins followed by LPS stimulation measured after 1 hr by oligonucleotide array hybridization assay (reference value: 1.10)", "format": "functional", "procedure,_shortened": "as §2"}, "MONO-MAC-6 [21]": {"system": "MONO-MAC-6", "assay": "Upregulation of CXCL2 mRNA expression level in LPS-stimulated human MONO-MAC-6 cells at 5 uM preincubated for 30 mins followed by LPS stimulation measured after 2 hrs by oligonucleotide array hybridization assay (reference value: 4.20)", "format": "functional"}}, "note": "Activity calls are given as the source filed them. The rule behind the calls is not given here.", "data": [{"smiles": "COc1ccc(CCN(C)CCCn2c3ccccc3c3ccccc32)cc1", "values": [{"measurement": "fold change (FC)", "setting": "MONO-MAC-6 [1]", "value": 1.39}, {"measurement": "Ratio", "setting": "[2]", "value": 2.65}, {"measurement": "fold change (FC)", "setting": "MONO-MAC-6 [3]", "value": 1.63}, {"measurement": "fold change (FC)", "setting": "MONO-MAC-6 [4]", "value": 2.08}, {"measurement": "fold change (FC)", "setting": "MONO-MAC-6 [5]", "value": 1.22}, {"measurement": "fold change (FC)", "setting": "MONO-MAC-6 [6]", "value": 1.15}, {"measurement": "fold change (FC)", "setting": "MONO-MAC-6 [7]", "value": 2.08}, {"measurement": "fold change (FC)", "setting": "MONO-MAC-6 [8]", "value": 1.71}, {"measurement": "fold change (FC)", "setting": "MONO-MAC-6 [9]", "value": 1.27}, {"measurement": "fold change (FC)", "setting": "MONO-MAC-6 [10]", "value": 1.12}, {"measurement": "inhibition", "setting": "[11]", "value": "inactive"}, {"measurement": "Ratio", "setting": "[12]", "value": 1.28}, {"measurement": "fold change (FC)", "setting": "MONO-MAC-6 [13]", "value": 2.93}, {"measurement": "fold change (FC)", "setting": "MONO-MAC-6 [14]", "value": 2.15}, {"measurement": "fold change (FC)", "setting": "MONO-MAC-6 [15]", "value": 1.11}, {"measurement": "fold change (FC)", "setting": "MONO-MAC-6 [16]", "value": 1.14}, {"measurement": "fold change (FC)", "setting": "MONO-MAC-6 [17]", "value": 1.17}, {"measurement": "fold change (FC)", "setting": "MONO-MAC-6 [18]", "value": 1.1}, {"measurement": "fold change (FC)", "setting": "MONO-MAC-6 [19]", "value": 1.31}, {"measurement": "fold change (FC)", "setting": "MONO-MAC-6 [20]", "value": 1.02}, {"measurement": "fold change (FC)", "setting": "MONO-MAC-6 [21]", "value": 3.88}]}]}
